IDE inh – human IDE inhibitors in live cells, primary screen, fluorescence polarization, HEK cells, FAbetaB substrate; Insulin-degrading enzyme (Homo sapiens), P14735; FAbetaB cleavage; inhibition, % at 5.59 µM; 0.41% of 320,000 active;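 active = percent inhibition above the average of all tested compounds plus 3 SD, set per screening campaign, cut at about 16% in these data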;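 note: IDE supplied by intact live HEK cells; FP after avidin binding of uncleaved biotin substrate so inhibition keeps polarization high; 0% = DMSO wells and 100% = 60 µM reference IDE inhibitor Ii1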
HNF4A DNA FP – change in binding of human HNF4A to DNA, primary screen, biochemical, fluorescence polarization, FITC-DNA. Hepatocyte nuclear factor 4-alpha (Homo sapiens), P41235. activity change, % at 10 µM. 0.3% of 360,000 active. 1 h; in the data active = activity change above about 30%, passing the limit was not always enough
CSN deneddyl inh – inhibitors of CSN-mediated cullin deneddylation, primary screen, biochemical, fluorescence polarization, uHTS. COP9 signalosome complex subunit 5 (Homo sapiens), Q92905. AID 651999, 2013. inhibition, % at 12.5 µM. 0.38% of 360,000 active. Purified CSN, SCF-Nedd8-OG deneddylation;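 active = pattern-corrected inhibition above about 35%, with an unprinted fluorescence ratio check between 0.5 and 1.5, limit read from the data, passing the limit was not always enough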;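 note: 0% = enzyme with substrate and 100% = substrate without enzyme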
Target sequence (Q92905 whole entry, looked up, one chain of several): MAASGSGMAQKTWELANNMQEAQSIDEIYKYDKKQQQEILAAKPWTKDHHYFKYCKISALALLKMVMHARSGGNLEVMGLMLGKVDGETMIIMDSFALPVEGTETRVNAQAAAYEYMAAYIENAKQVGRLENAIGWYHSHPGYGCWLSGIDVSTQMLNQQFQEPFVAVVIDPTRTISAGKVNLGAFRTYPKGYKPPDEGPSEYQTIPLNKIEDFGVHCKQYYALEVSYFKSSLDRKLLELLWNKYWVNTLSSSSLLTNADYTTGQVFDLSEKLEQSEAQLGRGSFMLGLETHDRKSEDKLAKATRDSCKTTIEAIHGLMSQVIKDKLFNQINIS
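assay system = purified human Csn5 enzyme expressed in HEK293T cells | amount = 0.24 nM enzyme | buffer or medium = Tris/NaCl/DTT buffer, pH 7.5 | reagent = 10 nM SCFSkp2-Nedd8OG | compound = one concentration, 12.5 µM, 0.25% DMSO | times = 90 min reaction at room temperature | signal = FP | read-out basis = % inhibition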
TbMetRS inhib – T. brucei MetRS inhibitors, primary screen, biochemical, luminescence | methionyl-tRNA synthetase (Trypanosoma brucei brucei) | inhibition, % at 11.9 µM | AID 624268, 2012 | purified T. brucei MetRS, ATP depletion, Kinase-Glo luminescence | 0.4% of 360,000 active;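 active = inhibition above a per-plate cutoff of the control wells' mean inhibition plus 3 SD, cut at about 5.5% in these data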;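 note: 0% = DMSO wells median and 100% = median of wells with control inhibitor compound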
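Material: parasite MetRS enzyme / Replication: singlicate, one well per compound / Signal: luminescence of leftover ATP / Schedule: 2 h aminoacylation at 25 °C after 15 min preincubation / Medium: HEPES-MgCl2-KCl buffer plus DTT, spermine, BSA, pyrophosphatase / Doses: 11.9 µM single point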
TPT1 inh – Candida albicans TPT1 enzyme inhibitors, primary screen, biochemical, fluorescence polarization; tRNA 2'-phosphotransferase TPT1 (Candida albicans SC5314); recombinant caTPT1, FP RNA substrate dephosphorylation; inhibition, % at 5 µM; 0.81% of 300,000 active; AID 1962, 2009;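 active = inhibition above the mean of all tested compounds plus 3 SD, set per screening campaign, cut at about 24% in these data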;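 note: plate controls were DMSO alone for no effect and ferristatin control at 100 nM for full effect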
IDE cell activ – human IDE activators in live cells, primary screen, fluorescence polarization, HEK cells, FAbeta-B substrate | Insulin-degrading enzyme (Homo sapiens), P14735 | FAbeta-B cleavage; 0% vehicle, 100% cell-free pure enzyme wells | activation, % at 5.96 µM | 0.073% of 340,000 active | AID 493087, 2011;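 active = activation above the mean of all tested compounds plus 3 SD, set per screening campaign, cut at about 17% in these data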
An asterisk follows results filed as active; · = not tested or not shown. Most compounds without a hit are left out; they make up all but 1.7% or so of the library.

SMILES	IDE inh	HNF4A DNA FP	CSN deneddyl inh	TbMetRS inhib	TPT1 inh	IDE cell activ
COCCCNc1c2c3c(cccc3[nH]c1=O)C(=O)c1ccccc1-2	-7	-103	-74	0	-19	33*
O=C1CC(N2CCC(c3nc4ccccc4[nH]3)CC2)C(=O)N1c1cccc(F)c1 (stereo not given)	6	1	-6	2	-1	12
C[C@H]1CN([C@@H](C)CO)C(=O)CCCn2cc(nn2)CO[C@@H]1CN(C)C(=O)Oc1ccccc1	·	0	100*	-1	·	·
O=C(c1ccccc1)C1C(c2ccccc2)C1[N+](=O)[O-] (stereo not given)	2	-2	3	0	0	-4
Cc1cc(C)cc(NC(=O)c2cc(S(=O)(=O)N3CCCC3)cn2C)c1	-1	53*	-5	-1	-3	1
Cc1ccc(S(=O)(=O)N2[C@@H](CCO)OC[C@H]2C(C)C)cc1	·	2	1	0	·	·
Cc1c(C)c2ccc(OCC(=O)NCc3ccccn3)cc2oc1=O	0	2	72*	0	-3	1
Cc1ccc(-c2nc3cccnc3s2)cc1NC(=O)C1c2ccccc2Oc2ccccc21	·	40*	36*	-1	·	9
CS(=O)(=O)Nc1ccc(C2=NN(S(C)(=O)=O)C(c3ccc4c(c3)OCO4)C2)cc1 (stereo not given)	8	79*	11	0	4	2
COc1cccc2[nH]c3c(N4CCC(C)CC4)ncnc3c12	2	-4	-4	0	7	-1
CCc1cc(=O)oc2cc3occ(-c4ccc(OC)c(F)c4)c3cc12	7	30	37*	0	-1	4
COc1ccc(C2C=C(c3ccc(Br)cc3)Nc3nc(N4C(=O)CCC4=O)nn32)cc1 (stereo not given)	29*	-15	-2	-1	-37	-19
COc1ccc(C(=O)NCC(=O)NCC(=O)OCc2ccc(Cl)cc2)cc1	1	-4	-3	-2	-3	3
Cc1ccc(CN2CC(N3CCN(C)CC3)CS2(=O)=O)cc1 (stereo not given)	·	2	-1	0	·	·
O=C(NCCSCc1c(F)cccc1Cl)Nc1ccccc1	3	2	1	7.8*	-3	3
COc1cccc2cc(-c3nc(-c4cccs4)cs3)c(=O)oc12	4	40*	15	2	1	0
Cc1ccc(C(=O)CSc2nc3cc(S(=O)(=O)N4CCOCC4)ccc3o2)cc1	-5	1	0	-1	2	0
CC(Oc1ccc(Cl)cc1Cl)C(=O)Nc1ccncc1 (stereo not given)	-3	-4	48*	0	1	3
Cc1cccc(CS(=O)(=O)c2nnc([C@H](Cc3ccccc3)NC(=O)OC(C)(C)C)o2)c1	1	5	0	-1	67*	-8
CCNC(=S)N1N=C2c3ccccc3CCC2C1c1ccc(F)cc1 (stereo not given)	3	-1	-2	0	-2	·
O=C(/C=C/c1ccc(Cl)cc1Cl)Nc1ccncc1	11	6	5	3	6	-3
S=C1NC(c2cccs2)=CC(c2ccc(Br)cc2)N1 (stereo not given)	17*	0	-3	1	3	-4
Cn1nccc1NC(=O)COCC(=O)O	5	0	1	0	-4	3
CC(C)(C)c1ccc(CC(=O)N2CCC2(C)C(=O)NCCC#N)cc1 (stereo not given)	·	3	3	0	·	·
Cc1cc(C(=O)O)ccc1-c1ccc(/C=C2\SC(=O)N(CC(=O)Nc3ccc4c(c3)OCO4)C2=O)o1	·	36*	31	0	·	1
SMILES	IDE inh	HNF4A DNA FP	CSN deneddyl inh	TbMetRS inhib	TPT1 inh	IDE cell activ
COc1ccc(Br)cc1CN1CCN(Cc2c[nH]c3ccccc23)CC1	3	59*	6	2	-2	9
C#CCOCCOCCOCCNc1nc(N2CCOCC2)nc(N2CCN(C(=O)CCCCCCCCCCNC(=O)[C@H](CO)n3cc(CCCCCN)nn3)CC2)n1	-4	-2	-3	0	-1	5
COc1ccc(N2CCN(c3ccc(C(N)=O)cc3[N+](=O)[O-])CC2)cc1	7	-3	75*	-1	-2	-4
COc1ccc(-n2c(C(C)(C)C)csc2=Nc2c(C)n(C)n(-c3ccccc3)c2=O)cc1	8	0	-6	0	-4	-1
COCCNc1nc(-c2ccccc2F)c2sc(-c3ccccc3)cc2n1	·	0	-1	0	·	·
O=C(NCc1ccccc1)C1=C[C@@H](c2ccccc2)C[C@@H](OCc2ccc(CO)cc2)O1	-5	5	3	0	0	-1
O=C(CCN1C(=O)/C(=C\c2cccs2)SC1=S)Nc1nccs1	3	38*	8	-1	-1	4
OCCNc1nc(Nc2ccc(O)cc2)nc2ccccc12	-4	0	-7	5	0	2
CCOc1ccc(OCCNC(=O)C(NC(=O)c2c(F)cccc2F)C(C)C)cc1 (stereo not given)	0	0	0	0	·	4
CC(C)c1nc2cc(C(=O)N3CCNC(=O)C3c3cccc(F)c3)ccc2o1 (stereo not given)	-1	0	2	1	0	4
COc1ccc(NC(=O)CN(C)S(=O)(=O)c2ccccc2)c([N+](=O)[O-])c1	3	39*	5	0	3	7
Cc1cc2nc3c(=O)[nH]c(=O)[nH]c3nc2c([N+](=O)[O-])c1N	·	-129	-80	0	·	21*
CCc1ccc2c(c1)C1(SC(NC(C)=O)=NN1C(C)=O)C(=O)N2CC (stereo not given)	-2	0	56*	0	1	1
O=c1c2c(-c3ccccc3)csc2nc2c3ccccc3c(NCCN3CCOCC3)nn12	·	20	3	0	·	18*
Cc1cccc(C)c1NC(=O)CN(C)C(=O)c1ccc(-n2cncn2)c([N+](=O)[O-])c1	-10	2	1	0	0	4
Cc1[nH]c(=O)[nH]c(=O)c1CSCC(=O)OCC(=O)Nc1ccccn1	3	-5	94*	1	-1	-3
O=C(O)CCCC[C@@H]1SC[C@@H]2NC(=O)N[C@@H]21	-29	1	-4	1	-8	64*
CC1=C(C(=O)N(C(C)C)C(C)C)CC(CC(=O)NCc2cccs2)C(=O)N1Cc1ccccc1 (stereo not given)	·	-1	3	0	·	·
